Assay results taken from ChEMBL document CHEMBL1124054, “Synthesis and biological activity of ketomethylene-containing nonapeptide analogues of snake venom angiotensin converting enzyme inhibitors” (J Med Chem, 1988).
Non-standard residues stand in square brackets, D forms with d. Residues, ends and D or L forms follow the SMILES beside them. pGlu = O=C1CC[C@@H](C(=O)O)N1; Nle = CCCC[C@H](N)C(=O)O

Key:
[1] = target: T1, Angiotensin-converting enzyme (Rattus norvegicus, UniProt P47820); test: Inhibition of Angiotensin I converting enzyme in normotensive rat; format: functional; conditions: read-out: I50 (converted)
T1 sequence (P47820 whole entry): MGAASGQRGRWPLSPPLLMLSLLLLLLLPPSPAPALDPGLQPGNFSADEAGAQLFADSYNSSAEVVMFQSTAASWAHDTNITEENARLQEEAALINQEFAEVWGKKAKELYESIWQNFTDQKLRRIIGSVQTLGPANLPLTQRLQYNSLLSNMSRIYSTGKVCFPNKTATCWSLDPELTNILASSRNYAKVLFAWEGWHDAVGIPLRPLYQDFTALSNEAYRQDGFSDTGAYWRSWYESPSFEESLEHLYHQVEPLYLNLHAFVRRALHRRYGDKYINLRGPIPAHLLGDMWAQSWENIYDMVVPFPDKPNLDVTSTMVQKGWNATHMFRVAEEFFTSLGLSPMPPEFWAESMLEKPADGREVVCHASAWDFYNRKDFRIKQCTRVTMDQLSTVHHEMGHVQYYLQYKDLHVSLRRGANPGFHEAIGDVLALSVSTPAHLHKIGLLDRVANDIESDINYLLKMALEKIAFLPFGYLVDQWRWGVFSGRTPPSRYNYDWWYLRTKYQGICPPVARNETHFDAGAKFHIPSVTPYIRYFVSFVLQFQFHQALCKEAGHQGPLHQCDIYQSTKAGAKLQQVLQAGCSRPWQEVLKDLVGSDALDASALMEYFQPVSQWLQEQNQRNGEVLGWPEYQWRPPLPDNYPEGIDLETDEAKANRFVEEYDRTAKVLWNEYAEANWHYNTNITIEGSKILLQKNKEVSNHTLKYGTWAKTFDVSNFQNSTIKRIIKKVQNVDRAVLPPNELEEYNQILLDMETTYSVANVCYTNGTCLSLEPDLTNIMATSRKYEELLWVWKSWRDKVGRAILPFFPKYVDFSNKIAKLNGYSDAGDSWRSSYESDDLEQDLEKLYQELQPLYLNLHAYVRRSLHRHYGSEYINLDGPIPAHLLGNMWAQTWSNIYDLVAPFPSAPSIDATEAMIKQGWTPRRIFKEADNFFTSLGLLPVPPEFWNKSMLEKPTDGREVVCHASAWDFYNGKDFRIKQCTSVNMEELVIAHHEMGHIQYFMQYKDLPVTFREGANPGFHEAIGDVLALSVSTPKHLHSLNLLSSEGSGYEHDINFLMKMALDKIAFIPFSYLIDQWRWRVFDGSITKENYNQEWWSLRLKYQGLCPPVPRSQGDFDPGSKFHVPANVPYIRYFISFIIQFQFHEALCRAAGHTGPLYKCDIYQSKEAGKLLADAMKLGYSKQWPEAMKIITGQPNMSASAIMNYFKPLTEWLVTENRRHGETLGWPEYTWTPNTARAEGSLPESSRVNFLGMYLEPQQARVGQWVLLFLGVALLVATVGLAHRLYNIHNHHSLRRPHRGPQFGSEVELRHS

[2] = target: Angiotensin-converting enzyme (Oryctolagus cuniculus) (UniProt P12822); test: Inhibition of Angiotensin I converting enzyme from rabbit lung; conditions: read-out: I50
Rattus norvegicus [3] = test: Inhibition of angiotensin I induced blood pressure in normotensive anesthetized rats at 100 ug/kg (i.v.) for 10 min; format: functional
Procedure, shortened: (§1)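 Male Sprague-Dawley normotensive rats (290-540 g), pentobarbital-anesthetized (50 mg/kg ip), intubated. Jugular vein cannulated for iv dosing and carotid artery for blood pressure. Control pressor response to angiotensin I (175 ng/kg iv) taken after vehicle (1 mL/kg). Compound given iv in distilled water or 5% sodium bicarbonate. Angiotensin I challenge repeated at 1.5 to 75 min, rise in pressure compared with control.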

Rattus norvegicus [4] = test: Inhibition of angiotensin I induced blood pressure in normotensive anesthetized rats at 100 ug/kg (i.v.) for 1.5 min; format: functional; procedure, shortened: as §1
Rattus norvegicus [5] = test: Inhibition of angiotensin I induced blood pressure in normotensive anesthetized rats at 100 ug/kg (i.v.) for 5 min; format: functional; procedure, shortened: as §1
Rattus norvegicus [6] = test: Inhibition of angiotensin I induced blood pressure in normotensive anesthetized rats at 30 ug/kg (i.v.) for 1.5 min; format: functional; procedure, shortened: as §1
Rattus norvegicus [7] = test: Inhibition of angiotensin I induced blood pressure in normotensive anesthetized rats at 30 ug/kg (i.v.) for 5 min; format: functional; procedure, shortened: as §1
Rattus norvegicus [8] = test: Inhibition of angiotensin I induced blood pressure in normotensive anesthetized rats at 100 ug/kg (i.v.) for 75 min; format: functional; procedure, shortened: as §1
Rattus norvegicus [9] = test: Inhibition of angiotensin I induced blood pressure in normotensive anesthetized rats at 100 ug/kg (i.v.) for 30 min; format: functional; procedure, shortened: as §1
Rattus norvegicus [10] = test: Inhibition of angiotensin I induced blood pressure in normotensive anesthetized rats at 3 ug/kg (i.v.) for 1.5 min; format: functional; procedure, shortened: as §1
Rattus norvegicus [11] = test: Inhibition of angiotensin I induced blood pressure in normotensive anesthetized rats at 3 ug/kg (i.v.) for 5 min; format: functional; procedure, shortened: as §1
Rattus norvegicus [12] = test: Inhibition of angiotensin I induced blood pressure in normotensive anesthetized rats at 30 ug/kg (i.v.) for 30 min; format: functional; procedure, shortened: as §1
Rattus norvegicus [13] = test: Inhibition of angiotensin I induced blood pressure in normotensive anesthetized rats at 3 ug/kg (i.v.) for 10 min; format: functional; procedure, shortened: as §1
Rattus norvegicus [14] = test: Inhibition of angiotensin I induced blood pressure in normotensive anesthetized rats at 100 ug/kg (i.v.) for 60 min; format: functional; procedure, shortened: as §1
Rattus norvegicus [15] = test: Inhibition of angiotensin I induced blood pressure in normotensive anesthetized rats at 30 ug/kg (i.v.) for 10 min; format: functional; procedure, shortened: as §1

`NCCCC[C@H](NC(=O)[C@@H]1CCC(=O)N1)C(=O)N[C@@H](Cc1ccccc1)C(=O)NCC(=O)N1CCC[C@H]1C(=O)O` ([pGlu]KFGP-OH) gave an IC50 [1] of 179 nM.
In the case of `CC[C@H](C)[C@H](NC(=O)[C@H](CCC(N)=O)NC(=O)[C@@H]1CCCN1C(=O)CNC(=O)[C@@H]1CCCN1C(=O)[C@H](Cc1c[nH]c2ccccc12)NC(=O)[C@@H]1CCC(=O)N1)C(=O)N1CCC[C@H]1C(=O)N1CCC[C@H]1C(=O)O` ([pGlu]WPGPQIPP-OH), the IC50 [2] is reported as 1900 nM.
With `C[C@H](NC(=O)[C@H](Cc1ccccc1)NC(=O)[C@H](CCCCN)NC(=O)[C@@H]1CCCN1C(=O)[C@H](CCCN=C(N)N)NC(=O)[C@@H]1CCCN1C(=O)[C@H](Cc1c[nH]c2ccccc12)NC(=O)[C@@H]1CCC(=O)N1)C(=O)N1CCC[C@H]1C(=O)O` ([pGlu]WPRPKFAP-OH) the IC50 [2] was 50 nM.
For `CC[C@H](C)[C@H](NC(=O)[C@H](CCC(N)=O)NC(=O)[C@@H]1CCCN1C(=O)[C@H](CCCN=C(N)N)NC(=O)[C@@H]1CCCN1C(=O)[C@H](Cc1ccc(O)cc1)NC(=O)[C@@H]1CCC(=O)N1)C(=O)N1CCC[C@H]1C(=O)N1CCC[C@H]1C(=O)O` ([pGlu]YPRPQIPP-OH), the IC50 [2] was 2600 nM.
Compound `CCCC[C@H](NC(=O)[C@@H]1CCC(=O)N1)C(=O)N[C@@H](Cc1ccccc1)C(=O)N[C@@H](C)C(=O)N1CCC[C@H]1C(=O)O` ([pGlu][Nle]FAP-OH) has an IC50 [1] of 359 nM.
For `C[C@H](CS)C(=O)N1CCC[C@H]1C(=O)O` [CAPTOPRIL], the Inhibition over time (Rattus norvegicus [3]) was 51.1%, the Inhibition over time (Rattus norvegicus [4]) was 71.5% and the Inhibition over time (Rattus norvegicus [5]) was 83.5%. It also gave an Inhibition over time (Rattus norvegicus [6]) of 78.3%, an Inhibition over time (Rattus norvegicus [7]) of 60.5% and an Inhibition over time (Rattus norvegicus [8]) of 0%. For the same compound, the Inhibition over time (Rattus norvegicus [9]) was 27.3%, the Inhibition over time (Rattus norvegicus [10]) was 18.7% and the Inhibition over time (Rattus norvegicus [11]) was 8.3%. It also gave an Inhibition over time (Rattus norvegicus [12]) of 0%, an Inhibition over time (Rattus norvegicus [13]) of 0% and an Inhibition over time (Rattus norvegicus [14]) of 1.8%. The Inhibition over time (Rattus norvegicus [15]) was 8.3%.
For `CC[C@H](C)[C@H](NC(=O)[C@H](CCC(N)=O)NC(=O)[C@@H]1CCCN1C(=O)[C@H](CCCNC(=N)N)NC(=O)[C@@H]1CCCN1C(=O)[C@H](Cc1c[nH]c2ccccc12)NC(=O)[C@@H]1CCC(=O)N1)C(=O)N1CCC[C@H]1C(=O)N1CCC[C@H]1C(=O)O` [TEPROTIDE], the IC50 [2] was 1100 nM.
